The subject of one series is MDA-MB-231. Briefly: Growth inhibition of human MDA-MB-231 cells up to 10 uM after 6 days by MTT assay. Format: functional, cell-based. In general terms: Formazan colour is commonly taken as a measure of viable cells.
Series [1] concerns the target T1, Retinoic acid receptor beta (Homo sapiens, UniProt P10826).
T1 sequence (P10826 whole entry): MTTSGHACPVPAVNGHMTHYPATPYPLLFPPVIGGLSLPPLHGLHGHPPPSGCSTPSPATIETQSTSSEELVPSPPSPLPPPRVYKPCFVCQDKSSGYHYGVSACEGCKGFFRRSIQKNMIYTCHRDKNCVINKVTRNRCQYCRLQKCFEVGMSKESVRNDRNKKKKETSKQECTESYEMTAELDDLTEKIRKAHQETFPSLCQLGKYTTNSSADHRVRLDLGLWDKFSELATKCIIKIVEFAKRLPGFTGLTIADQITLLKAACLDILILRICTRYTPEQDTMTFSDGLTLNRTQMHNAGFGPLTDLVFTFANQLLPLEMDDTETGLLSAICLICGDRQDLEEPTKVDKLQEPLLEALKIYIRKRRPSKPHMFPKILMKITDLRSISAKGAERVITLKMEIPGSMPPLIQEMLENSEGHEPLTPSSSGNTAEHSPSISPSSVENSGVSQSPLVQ
The series is described as follows: Displacement of [11,12-3H]ARTA from RARbeta. The gist of the method: (§1)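 Recombinant S-Tag RARα, RARβ or RARγ fusion protein extracts (10-30 µg/mL total protein) in HEPES pH 7.9 binding buffer. Incubated with 1 nM [3H]all-trans-RA and 0-500 nM test compound for 3 h at 27 °C.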

The target of series [2] is T2, Cytochrome P450 26A1 (Homo sapiens, UniProt O43174).
T2 sequence (O43174 whole entry): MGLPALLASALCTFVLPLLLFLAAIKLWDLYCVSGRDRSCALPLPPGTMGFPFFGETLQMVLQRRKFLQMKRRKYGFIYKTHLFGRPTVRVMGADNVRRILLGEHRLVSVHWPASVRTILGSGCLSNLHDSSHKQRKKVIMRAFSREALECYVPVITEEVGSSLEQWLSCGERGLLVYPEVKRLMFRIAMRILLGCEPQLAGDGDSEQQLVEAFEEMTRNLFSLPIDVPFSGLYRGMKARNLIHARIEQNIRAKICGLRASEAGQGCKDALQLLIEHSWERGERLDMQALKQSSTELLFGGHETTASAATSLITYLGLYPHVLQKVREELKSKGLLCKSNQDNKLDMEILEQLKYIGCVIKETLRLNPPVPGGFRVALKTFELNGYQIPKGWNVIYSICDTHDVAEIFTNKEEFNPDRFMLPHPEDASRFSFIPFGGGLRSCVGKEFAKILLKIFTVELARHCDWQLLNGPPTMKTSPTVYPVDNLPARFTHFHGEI
The series is described as follows: Inhibition of ATRA-induced CYP26 in human T47D cell microsome assessed as ATRA metabolism using [11.12-3H]-ATRA. Format: functional, microsomes. The gist of the method:
(§2)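 Microsomes from male Syrian golden hamster liver, or from T47D cells pretreated with 1 µM ATRA. Incubation in 0.1 M phosphate buffer pH 7.4 with NADPH, MgCl2 and BSA, inhibitor in DMSO; 3 min preincubation at 37 °C, then [11,12-3H]-ATRA for 30 min at 37 °C under oxygen. Ethyl acetate extraction, reverse-phase HPLC with radiometric detection; percent polar metabolites; IC50 from dose-response curves.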

The subject of series [3] is MCF7. The series is described as follows: Reduction of tumor growth in MCF7 cells xenografted ovariectomized mouse at 0.033 mmol/kg, sc for 6 weeks relative to control. Format: functional, Homo sapiens. Also noted: scale not given: the % may be the effect or the level left. An outline of the steps:
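Female ovariectomized nude mice received estrogen pellets. MCF-7 cells (2 × 10^6 in Matrigel) were injected sc into both flanks and grown 4-5 weeks to 200-300 mm3. Groups of n = 5 were dosed sc once daily, 6 days/week for 6 weeks, vehicle 0.3% HPC, 200 µL. Tumors were measured weekly by caliper, volume = (4/3)πr1²r2, and change was compared with vehicle controls.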

Series [4] concerns the target T3, Retinoic acid receptor alpha (Homo sapiens, UniProt P10276).
T3 sequence (P10276 whole entry): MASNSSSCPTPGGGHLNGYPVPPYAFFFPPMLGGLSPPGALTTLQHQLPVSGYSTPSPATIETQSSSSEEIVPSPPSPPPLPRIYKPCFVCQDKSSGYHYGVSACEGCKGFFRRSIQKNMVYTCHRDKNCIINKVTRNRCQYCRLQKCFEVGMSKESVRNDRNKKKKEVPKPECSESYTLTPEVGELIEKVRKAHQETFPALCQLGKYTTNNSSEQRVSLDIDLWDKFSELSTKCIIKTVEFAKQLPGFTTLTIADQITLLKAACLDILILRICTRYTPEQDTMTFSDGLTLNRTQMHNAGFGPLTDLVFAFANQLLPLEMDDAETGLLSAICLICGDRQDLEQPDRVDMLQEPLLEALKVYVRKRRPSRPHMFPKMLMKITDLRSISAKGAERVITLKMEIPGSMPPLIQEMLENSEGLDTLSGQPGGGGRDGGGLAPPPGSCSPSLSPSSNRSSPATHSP
The series is described as follows: Displacement of [11,12-3H]ARTA from RARalpha. An outline of the steps:
as §1

The subject of series [5] is LNCaP. The series is described as follows: Induction of cell differentiation in human LNCaP cells after 6 days. Format: functional, cell-based. The gist of the method: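 LNCaP cells given 1 µM compound, alone or with 1 µM ATRA, for 6 days. Lysates (50 µg) run on 10% SDS-PAGE and Western blotted with anti-cytokeratin 8/18, β-actin as control. ECL detection; band intensity by densitometry taken as the differentiation marker.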

The target of series [6] is T2, Cytochrome P450 26A1. The series is described as follows: Inhibition of ATRA-induced CYP26 in human T47D cells assessed as ATRA metabolism using [11.12-3H]-ATRA. Type of series: functional, cell-based. An outline of the steps: (§3)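 MCF-7 or T47D cells (1 × 10^6 per well) induced with 1 µM ATRA for 12-15 h, washed, then given inhibitor (0.0001-10 µM, ethanol stock) plus 0.001 µM [11,12-3H]-ATRA for 5 h. Media and cells extracted with ethyl acetate; metabolites measured by reverse-phase HPLC with radiometric detection; IC50 from dose-response curves.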

Series [7] is described as follows: (§4) Inhibition of ATRA hydroxylase in Syrian golden hamster liver microsome assessed ATRA metabolism using [11.12-3H]-ATRA. Format: microsomes, Mesocricetus auratus. The gist of the method:
as §2
Background: Liver microsomes are vesicles of endoplasmic reticulum, rich in cytochrome P450 enzymes.

Series [8] deals with T2, Cytochrome P450 26A1. The series is described as follows: Inhibition of ATRA-induced CYP26 in human MCF7 cells assessed ATRA as metabolism using [11.12-3H]-ATRA. Type of series: functional, cell-based. An outline of the steps: as §3
Series [9] relates to T47D. Briefly: Growth inhibition of human T47D cells after 6 days by MTT assay. Format: functional, cell-based. Conditions: 144 h. The gist of the method:
(§5)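 MCF-7 (IMEM, 5% FBS) or T47D (RPMI 1640, 10% FBS) cells, 1 × 10^4 per well, adhered ~18 h, then exposed to 0.0001-10 µM drug (ethanol) for 6 days with media and drug renewed on day 4. MTT for 2 h, formazan dissolved in DMSO, A540. Triplicate wells, 2-3 experiments; IC50 by nonlinear regression.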

The test system of series [10] is T47D. The series is described as follows: Induction of apoptosis in human T47D cells at 1 uM for 6 days by TUNEL assay. Format: functional, cell-based. An outline of the steps:
(§6)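 MCF-7 or T47D cells exposed to 1 µM compound for 6 days, then trypsinized, fixed in 1% paraformaldehyde and stored in 70% ethanol at -20 °C overnight. TdT/BrdUTP labeling (APO-BRDU TUNEL), fluorescein anti-BrdU plus PI/RNase stain; apoptotic cells counted by flow cytometry.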

Series [11] deals with LNCaP. The series is described as follows: Growth inhibition of human LNCaP cells after 6 days by MTT assay. Conditions: 144 h. Format: functional, cell-based. An outline of the steps:
(§7)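 LNCaP cells (1 × 10^4) on poly-L-lysine-coated wells, attached 36 h; PC-3 cells (1 × 10^4), uncoated, attached 24 h; both in RPMI 1640. Treated with a concentration range of drug for 6 days, medium changed every 3 days. MTT read-out at 540 nm; IC50 by nonlinear regression from at least two experiments.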

In another series the test system is PC-3. Briefly: Growth inhibition of human PC3 cells after 6 days by MTT assay. Format: functional, cell-based. To be noted: PC-3, 144 h. The gist of the method: as §7
The subject of series [12] is MCF7. Briefly: Induction of apoptosis in human MCF7 cells at 1 uM for 6 days by TUNEL assay. Type of series: functional, cell-based. An outline of the steps: as §6
Series [13] can be described thus: Displacement of [11,12-3H]ARTA from RARgamma. On the set-up: species or system Homo sapiens. The gist of the method: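 Recombinant S-Tag RARα, RARβ or RARγ fusion protein extracts (10-30 µg/mL total protein) in HEPES pH 7.9 binding buffer. Incubated with 1 nM [3H]all-trans-RA and 0-500 nM test compound for 3 h at 27 °C. Nonspecific binding measured with a 200-fold excess of unlabeled RA; IC50 from dose-response curves, at least two experiments.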

Series [14] deals with MCF7. The series is described as follows: Growth inhibition of human MCF7 cells after 6 days by MTT assay. Format: functional, cell-based. Conditions: MCF7, 144 h. An outline of the steps:
as §5

The target of series [15] is T2, Cytochrome P450 26A1. Briefly: Inhibition of ATRA-induced CYP26 in human T47D cells assessed as ATRA metabolism using [11.12-3H]-ATRA up to 10 uM. Type of series: functional, cell-based. The gist of the method:
(§8)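 Cells seeded at 1 × 10^6 per well and pretreated with 1 µM ATRA for 12-15 h to induce CYP26. After washing, they were incubated 5 h with inhibitor (0.0001-10 µM) plus 0.001 µM [11,12-3H]-ATRA; stocks were in 95% ethanol. […] IC50 was taken from dose-response curves.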

Series [16] concerns the target T2, Cytochrome P450 26A1. Briefly: Inhibition of ATRA-induced CYP26 in human MCF7 cells assessed as ATRA metabolism using [11.12-3H]-ATRA up to 10 uM. Format: functional, cell-based. An outline of the steps: as §8
Series [17] deals with MCF7. The series is described as follows: Antiproliferative effect against human MCF7 cells. Type of series: functional, cell-based. The gist of the method:
as §5

Another series is filed under the species Mesocricetus auratus. Described as §4. Format: microsomes. The gist of the method:
as §2

Activity calls are given as the source filed them. No cut-off for these calls is given here.

As usually defined, the IC50 is the concentration at which inhibition is half-maximal. In general, Ki refers to a measure of affinity in units of concentration, obtained from inhibition or displacement. Regarding `CC1=C(/C=C/C(C)=C/C=C/C(C)=C/C(=O)O)C(C)(C)CCC1n1ccnc1` (racemic), the result with MDA-MB-231 was inactive. The IC50 in series [1] is 175 nM; at Cytochrome P450 26A1 [2], 2.4 nM; in series [4] it was 20 nM; at Cytochrome P450 26A1 [6], 6.3 nM; in [7], 2.33 nM; at Cytochrome P450 26A1 [8], 10.9 nM. Moreover, the IC50 in the series on T47D [9] was 3 nM; in the series with LNCaP [11], 10000 nM; with PC-3, 7700 nM; in series [13] it was 45 nM; with MCF7 [14], 490 nM. In addition, the Activity in the series on MCF7 [3] was 85.2%. Moreover, the result with LNCaP [5], with T47D [10] and in the series on MCF7 [12] was Active. In addition, the affinity in series [7], expressed as Ki, was 0.22 nM.
On to `Clc1cccc(C(c2ccc3[nH]cnc3c2)n2ccnc2)c1` (centres undefined) [LIAROZOLE], for which the IC50 in series [7] was found to be 6000 nM. Further, the Activity entry on Cytochrome P450 26A1 [15] and at Cytochrome P450 26A1 [16] was “Not Active” in each case.
Usually Km stands for the concentration of substrate that gives half-maximal velocity. In the case of `CC1=C(/C=C/C(C)=C/C=C/C(C)=C/C(=O)O)C(C)(C)CCC1` [TRETINOIN], the outcome in the series with MDA-MB-231 and in the series with MCF7 [3] (Homo sapiens) was inactive. Further, the IC50 in the series with MCF7 [17] stood at 584 nM; in the series on T47D [9], 6 nM; with LNCaP [11] it was 10000 nM; in the series on PC-3, 2000 nM; in series [13] it was 10 nM; in the series on MCF7 [14], 580 nM. In addition, the Michaelis constant (Km) in the series listed under Mesocricetus auratus is 0.16 µM.

The values above are taken from ChEMBL document CHEMBL1149300, “Novel retinoic acid metabolism blocking agents endowed with multiple biological activities are efficient growth inhibitors of human breast and prostate cancer cells in vitro and a human breast tumor xenograft in nude mice” (J Med Chem, 2004).
